Experimental data reported in ChEMBL document CHEMBL5143667, “Identification of Aloe-derived natural products as prospective lead scaffolds for SARS-CoV-2 main protease (Mpro) inhibitors” (Bioorg Med Chem Lett, 2022).
Square brackets hold non-standard residues; d marks the D form. Peptide text beside a SMILES is read from it. * marks the point of attachment. Nle = CCCC[C@H](N)C(=O)O; Cbz = O=C(OCc1ccccc1)*

Legend:
[1] = biological target: Replicase polyprotein 1ab (Severe acute respiratory syndrome coronavirus 2) (UniProt P0DTD1); test: Inhibition of SARS-CoV-2 main protease expressed in Escherichia coli using DABCYL-KTSAVLQ1SGFRKM-E(EDANS)-NH2 peptide as substrate at 100 uM incubated for 30 mins by FRET based assay relative to control
Method in brief: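 Started by adding substrate–inhibitor mix to enzyme. Ex 360/Em 460 nm every 2.5 min for 1 h. Initial velocity from first 20 min, substrate background subtracted, % inhibition vs DMSO control. Triplicate, mean ± SD.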

[2] = biological target: Replicase polyprotein 1ab (Severe acute respiratory syndrome coronavirus 2, UniProt P0DTD1); test: Inhibition of SARS-CoV-2 main protease expressed in Escherichia coli using DABCYL-KTSAVLQ1SGFRKM-E(EDANS)-NH2 peptide as substrate incubated for 30 mins by FRET based assay
Method in brief: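 Same FRET set-up with varied inhibitor concentrations: 50 nM Mpro, 10 μM substrate, Tris-HCl/NaCl/EDTA/DTT buffer, pH 7.3, room temperature, read every 2.5 min for 1 h. Initial slopes from first 20 min, % inhibition vs DMSO. IC50 by nonlinear regression, three-parameter dose–response inhibition model. Triplicates, mean ± SD.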

SMILES | inhibition [1] [%] | IC50 [2] [µM]
CC(=O)N[C@@H](CC(C)C)C(=O)N[C@@H](CC(C)C)C(=O)N[C@H](C=O)CCCNC(=N)N | 59 | –
CC1=C(O)C(=O)C=C2C1=CC=C1[C@@]2(C)CC[C@@]2(C)[C@@H]3C[C@](C)(C(=O)O)CC[C@]3(C)CC[C@]12C | 57.7 | –
O=C(O)/C(S)=C/c1c[nH]c2ccc(F)cc12 | 71.5 | –
COc1cc(C)c2c(=O)cc(C[C@@H](C)O)oc2c1[C@@H]1O[C@H](CO)[C@@H](O)[C@H](O)[C@H]1OC(=O)/C=C/c1ccc(O)cc1 | 72.6 | 125
CCCCCCCCCCCCCCCc1cccc(O)c1C(=O)O [ANACARDIC ACID] | 96.1 | 6.8
CC(C)C[C@@H](C=O)NC(=O)[C@H](CC(C)C)NC(=O)[C@H](CC(C)C)NC(=O)OCc1ccccc1 (Cbz-Leu-Leu-Leu-aldehyde) | 99 | –
CCCC(NC(=O)C(CC(C)C)NC(=O)OCc1ccccc1)C(=O)C(=O)NCc1ccccn1 (stereo unspecified) | 98.3 | –
Cn1cc(/C=C/C(=O)c2cccc(F)c2)cc1/C=C/C(=O)NO | 51.4 | –
C=C[C@H]1C[C@]1(NC(=O)[C@@H]1C[C@@H](Oc2ncc(OC)c3ccc(Cl)cc23)CN1C(=O)[C@@H](NC(=O)OC(C)(C)C)C(C)(C)C)C(=O)NS(=O)(=O)C1CC1 | 49.4 | –
Nc1ccccc1NC(=O)c1ccc(CNc2nccc(-c3cccnc3)n2)cc1 | 66.7 | –
COc1cc(C)c2c(=O)cc(CC(C)=O)oc2c1[C@@H]1O[C@H](CO)[C@@H](O)[C@H](O)[C@H]1OC(=O)/C=C/c1ccc(O)cc1 | 60.5 | –
CC(NC(=O)[C@H](Cc1ccccc1)NC(=O)OCc1ccccc1)C(=O)CF (stereo partly specified) | 90.1 | –
Cc1cc(C(=O)CN2CCCC2)c(C)n1-c1ccc(F)cc1 | 54.8 | –
O=C1CC(=O)c2c(Cl)c(Cl)c(Cl)c(Cl)c21 | 94.2 | 138
CCOC(=O)C[C@H](NC(=O)[C@@H](NC(=O)[C@H](CCC(=O)OC)NC(=O)[C@H](CC(=O)OCC)NC(=O)OCc1ccccc1)C(C)C)C(=O)CF | 100 | –
CCCC[C@@H](C=O)NC(=O)[C@H](CC(C)C)NC(=O)[C@H](CC(C)C)NC(C)=O (Ac-Leu-Leu-[Nle]-aldehyde) | 95.2 | –
Cc1coc2c1C(=O)C(=O)c1c-2ccc2c1CCCC2(C)C | 53.9 | –
CC(=O)Cc1cc(=O)c2c(C)cc(O)c([C@@H]3O[C@H](CO)[C@@H](O)[C@H](O)[C@H]3O)c2o1 | 80.1 | 38.9
CSCC[C@@H](C=O)NC(=O)[C@H](CC(C)C)NC(=O)[C@H](CC(C)C)NC(C)=O (Ac-Leu-Leu-Met-aldehyde) | 99.8 | –
CC(C)(C)NC(=O)N[C@H](C(=O)N1C[C@H]2[C@@H]([C@H]1C(=O)NC(CC1CCC1)C(=O)C(N)=O)C2(C)C)C(C)(C)C (stereo partly specified) | 97.4 | –
Cc1c(O)cccc1C(=O)N[C@@H](CSc1ccccc1)[C@H](O)CN1C[C@H]2CCCC[C@H]2C[C@H]1C(=O)NC(C)(C)C | 56.1 | –
CC(C)C[C@H](NC(=O)[C@H](Cc1ccccc1)C[C@@H](O)[C@H](Cc1ccccc1)NC(=O)OC(C)(C)C)C(=O)N[C@@H](Cc1ccccc1)C(N)=O | 65 | –
CC(C)(C)C1NC(=O)O[C@@H]2CCC[C@H]2OC/C=C/C(F)(F)c2nc3ccccc3nc2O[C@@H]2C[C@@H](C(=O)N[C@]3(C(=O)NS(=O)(=O)C4(C)CC4)C[C@H]3C(F)F)N(C2)C1=O (stereo partly specified) | 51.7 | –
CC(NC(=O)Cc1cc(F)cc(F)c1)C(=O)NC1C(=O)N(C)c2ccccc2-c2ccccc21 (stereo unspecified) | 53.8 | –
CCCC[C@@H](C=O)NC(=O)[C@H](CC(C)C)NC(=O)OCc1ccccc1 | 97.2 | –
CC(=O)O/N=C1\C(=O)N(Cc2cc(Cl)ccc2Cl)c2ccc(Cl)cc21 | 61.4 | –
CCC[C@H](NC(=O)[C@@H]1[C@H]2CCC[C@H]2CN1C(=O)[C@@H](NC(=O)[C@@H](NC(=O)c1cnccn1)C1CCCCC1)C(C)(C)C)C(=O)C(=O)NC1CC1 | 88.8 | –
